{"data": "Measured values from different studies", "target": "Histamine H2 receptor (HRH2, Homo sapiens, UniProt P25021)", "tested at": "10 µM", "note": "Each line is one published result; the experiments were not run side by side."}
{"Structure (SMILES)": "c1ccc(C(NCCNC(c2ccccc2)c2ccccc2)c2ccccc2)cc1", "read-out": "cell-free assay", "measurement": "inhibition", "result": "99%"}
{"Structure (SMILES)": "COCc1c(-c2cc3cc(C)cc(OC)c3s2)c2c(N)ncnn2c1CN1CCNC(=O)C1", "read-out": "ligand displacement", "method": "radioligand", "measurement": "inhibition", "result": "-8%"}
{"Structure (SMILES)": "CCN(CC)CCCC[C@H](NC(=O)[C@H](CC(C)C)NC(=O)[C@H](C)NC(=O)[C@H](Cc1ccccc1)NC(=O)c1ccc(C(C)(C)C)cc1)C(=O)N[C@@H](CO)C(=O)OC", "read-out": "ligand displacement", "method": "radioligand", "measurement": "inhibition", "result": "1%"}
{"Structure (SMILES)": "CCCCCCCCCCCC(=O)OC[C@@H](COP(=O)(O)OCCNC(=O)c1ccc(Cn2c(=O)[nH]c3c(N)nc(OCCOC)nc32)cc1)OC(=O)CCCCCCCCCCC", "read-out": "ligand displacement", "method": "radioligand", "measurement": "inhibition", "result": "40%"}
{"Structure (SMILES)": "COc1ccc(S(=O)(=O)N2CCCCC2)cc1C", "read-out": "ligand displacement", "method": "radioligand", "measurement": "inhibition", "result": "< 30%"}
{"Structure (SMILES)": "C[C@H](C(=O)N[C@H]1COc2ccccc2[C@@H]1S(C)(=O)=O)c1ccc(F)cc1", "read-out": "cell-free assay", "measurement": "inhibition", "result": "-11%"}
{"Structure (SMILES)": "CC(C)Cn1cnc2c(N)nc3ccccc3c21", "read-out": "ligand displacement", "method": "radioligand", "measurement": "inhibition", "result": "63%"}
{"Structure (SMILES)": "Clc1ccc2c(C3CCN(CCc4c[nH]c5ccccc45)CC3)c[nH]c2c1", "read-out": "ligand displacement", "method": "radioligand", "measurement": "inhibition", "result": "53%"}
{"Structure (SMILES)": "N#CC1(c2ccccn2)CCN(Cc2cc(C(=O)O)c(=O)n3ccccc23)CC1", "read-out": "cell-free assay", "measurement": "inhibition", "result": "11.7%"}
{"Structure (SMILES)": "Nc1ncc(-c2nc(N3CCOCC3)nc(N3CCOCC3)n2)c(C(F)F)n1", "read-out": "cell-free assay", "method": "radioligand", "measurement": "remaining signal", "result": "106%"}
{"Structure (SMILES)": "CC(C)N1CCC[C@H]1CNC(=O)c1cn(C2CCCC2)c(=O)c2c1c1ccccc1n2C", "read-out": "ligand displacement", "method": "radioligand", "measurement": "inhibition", "result": "25%"}
{"Structure (SMILES)": "Cn1cncc1[C@@](O)(COc1ccc(C#N)cc1-c1ccc(OC(F)(F)F)cc1)c1ccc(C#N)cc1", "read-out": "ligand displacement", "measurement": "inhibition", "result": "5.38%"}
